# Source: PubChem
# This is one part of a sample in which hits are shown more often than they occur.
# HCT116 PTEN-null: suppresses growth of cells with PTEN deletion | viability, % at 10 µM | actives 1.2% (n = 140,000) | AID 827 | HCT116 PTEN-null viability, CellTiter-Glo, 60 h; hits give low values;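 active = viability at or below a set limit, 4 SD under the median of all tested compounds, cut at about 3.7% in these data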;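 also: PTEN knockout HCT116 line with beta catenin targeted HCT116 as companion control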
# HUVEC inhibit: inhibitors of human endothelial cell proliferation. HUVEC proliferation, CellTiter-Glo luminescence, 72 h; hits give low values. AID 648. viability, % at 10 µM (by protocol). actives 1.1% (n = 86,000);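 active = viability at or below 30%; inactive = viability above 30%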;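 also: 100% = median luminescence of DMSO-only cell control wells on each plate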
# H69AR inhibit: growth inhibitors of human H69AR lung tumor cells; actives 6% (n = 85,000); H69AR lung tumor viability, ATP luminescence, 72 h; hits give low values; AID 598; viability, % at 10 µM;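 active = viability at or below 40%; inactive = viability above 40%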;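 also: multidrug resistant small cell line overexpressing MRP-1 efflux transporter; 100% = mean luminescence of untreated control wells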
# HCT116 bCat-KO: beta-catenin-lacking colon tumor cell growth suppression; HCT116 beta-catenin knockout viability, CellTiter-Glo, 60 h; hits give low values; viability, % at 10 µM; actives 1.5% (n = 140,000); AID 818;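 active = viability at or under a set limit, the compound median less 4 SD, cut at about 6% in these data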;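 also: 0% = Hyamine 1622 control at 20 µM and 100% = untreated cell control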
# Fibroblast inh: blocks proliferation of human lung fibroblasts | LL 47 human lung fibroblast viability, ATP luminescence; hits give low values | viability, % at 10 µM | actives 1.1% (n = 85,000);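 active = viability at or below 50% in the single dose screen; inactive = viability above 50%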;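 also: compound exposure lasted 72 h before the ATP readout; 100% = median luminescence of untreated cell-only wells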
#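 Material: Human LL 47 lung fibroblast cells | Input: 1,150 cells/well | Buffer or medium: IMEM plus 15% FBS | Compound dosing: 0.1% DMSO in all compound wells | Times: Overnight cell rest, 72 h compound treatment at 37 °C | Signal: CellTiter-Glo luminescence measuring cellular ATP | Measure: % viability versus median cells-only luminescence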
# Starred values were filed as active, the others as inactive; nt = no result shown.
SMILES,HCT116 PTEN-null,HUVEC inhibit,H69AR inhibit,HCT116 bCat-KO,Fibroblast inh
COc1ccccc1NC(=S)N(Cc1ccco1)Cc1cc2cccc(C)c2[nH]c1=O,73,nt,nt,90,nt
COc1ccc(-n2nc(C(=O)Nc3nc4ccc(OC)cc4s3)c3ccccc3c2=O)cc1,20,nt,nt,26,nt
COc1ccc(OC)c(NC(=O)CCN2CCCCCC2)c1,105,101,92,106,106
Cc1ccc(S(=O)(=O)Cc2ccc(C(=O)N3CCCC3)o2)cc1,103,97,90,94,98
CCOC(=O)CSC1=C(C#N)C(c2ccc(C)s2)CC(=O)N1 (centres undefined),16,51,35*,14,57
CCn1c(=O)cc(SCC(=O)Nc2ccc(Cl)cc2)c2ccccc21,82,82,17*,87,87
CC(C)C(C)NC(=O)CSc1nc2scc(-c3ccco3)c2c(=O)n1-c1ccccc1 (centres undefined),98,94,78,97,88
CCN(CC)S(=O)(=O)c1cc(C(=O)N(C)CC(=O)Nc2ccc(Cl)cc2)ccc1Cl,72,nt,nt,70,nt
CCCCC(=O)O[C@H]1CC[C@H]2[C@@H]3CCc4cc(O)ccc4[C@H]3CC[C@]12C,63,8.9*,1.1*,53,85
O=c1oc2c(O)c(O)cc3c(=O)oc4c(O)c(O)cc1c4c23,61,69,16*,60,99
CCn1c2ccccc2c2cc(NC(C)=O)ccc21,90,81,100,93,106
COC(=O)[C@@]1(Cc2ccc(F)cc2)[C@H]2c3cc(C(=O)N4CCCC4)n(CCc4ccccn4)c3C[C@H]2CN1C(=O)c1ccccc1,79,nt,nt,78,nt
CN(C)CCCN(Cc1ccccc1)C(=S)Nc1ccc(OC(F)F)cc1,90,nt,nt,92,nt
O=C(CSc1nnc(COc2ccc(Cl)cc2)o1)N1c2ccccc2CCc2ccccc21,38,92,9.1*,29,62
CCOC(=O)N1CCN(C(=O)CN(C2CCCCC2)S(=O)(=O)c2c(C)cc(C)cc2C)CC1,95,111,86,82,98
CN(C)C/C(Cl)=C(\Cl)c1ccccc1,94,97,12*,93,99
Cc1cc2c(ccc3c2no[n+]3[O-])nn1,72,99,37*,69,92
COc1ccc(C(=S)Nc2ccc(C)cc2)cc1,105,nt,nt,83,nt
CC1CCCCN1C(=S)NCCc1ccccc1 (centres undefined),69,nt,nt,75,nt
CC(OC(=O)c1ccc2c(=O)n3c(nc2c1)CCCCC3)C(=O)Nc1ccc(F)cc1Cl (centres undefined),88,nt,nt,82,nt
Cc1oc(-c2cccc(Cl)c2)nc1CN1CCC(C(=O)NCc2ccco2)CC1,93,83,83,97,102
Nc1cc(Br)c(N)c(Br)c1,98,92,23*,94,97
Cc1cc(C(=O)COC(=O)CN=C2NS(=O)(=O)c3ccccc32)c(C)n1CCc1ccc(Cl)cc1,100,nt,nt,92,nt
COc1cc(NC(=O)CSc2nc3ccccc3c(=O)n2C)ccc1NC(=O)c1ccco1,103,50,24*,98,71
O=C(OCn1ncc(Br)c(Br)c1=O)c1c(F)cccc1F,1.5*,2.0*,1.0*,1.4*,2.0*
SMILES,HCT116 PTEN-null,HUVEC inhibit,H69AR inhibit,HCT116 bCat-KO,Fibroblast inh
CCOC(=O)c1c2ccc(OCC(=O)N/N=C/c3ccc(C)cc3)cc2n2ccccc12,1.6*,nt,nt,1.5*,nt
CCOC(=O)Nc1sc2c(c1C#N)CCC(C)C2 (centres undefined),104,98,99,89,83
COc1ccc(-n2c(SCc3ccc([N+](=O)[O-])cc3)nnc2-c2ccc(C)cc2)cc1,55,nt,nt,58,nt
Cn1cc([N+](=O)[O-])c(C(=O)Nc2ccn(Cc3c(F)c(F)cc(F)c3F)n2)n1,3.1*,nt,nt,3.0*,nt
Cc1cc(Cl)c(S(=O)(=O)N2CCN(c3ccc(F)cc3)CC2)cc1OCC(=O)NC1CCCCC1,12,79,36*,9,94
CCNc1ccc2noc3c2c1C(=O)c1ccccc1-3,46,69,18*,33,87
COC(=O)[C@@H]1CC[C@H](C)[C@@H](c2ccc(C)cc2)N1C(=O)c1ccc(/C=N/O[C@@H](C)CN2CCCCc3nc(C)c(C)cc32)cc1,12,nt,nt,5.9*,nt
COc1ccc(-c2cc(-c3ccc(C)cc3)nc(SCc3nnc(-c4ccccc4)o3)c2C#N)cc1OC,1.3*,nt,nt,1.5*,nt
Oc1ccccc1-c1cc(-c2ccc3c(c2)OCCO3)n[nH]1,43,49,17*,23,81
Cc1cc(/C=C2/SC(=O)NC2=O)c(C)n1-c1ccc(N2CCOCC2)cc1,73,nt,nt,79,nt
